According to ChEMBL document CHEMBL5712920, “The histone methyltransferase inhibitor A-366 enhances hemoglobin expression in erythroleukemia cells upon co-exposure with chemical inducers in culture” (J Biol Res (Thessalon), 2021):
Calls of active or inactive are those of the source. The rule behind the calls is not given here.

Key:
FLC clone 745 [1] = test: Induction of cell cycle arrest in HMBA-stimulated mouse FLC clone 745 cells assessed as accumulation cells at S phase at 10^-6 M after 72 hrs by PI staining based flow cytometric analysis (reference value: 19.52%); format: functional; conditions: dose 1 10^-6M, at 1 µM
Outline: (§1)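 MEL cells plated at 5 × 10^5 per well and synchronized by serum deprivation for 24 h. Cells then incubated with compound at 10−6 M, alone or with HMBA 5 × 10−3 M, for 24, 48 and 72 h. Fixed in 70% ethanol overnight at 4 °C, stained with propidium iodide, and DNA content measured by flow cytometry to assign subG1, G1, S, G2/M and >4N fractions.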

[2] = Cytotoxicity against HMBA-stiumulated mouse FLC clone 745 cells assessed as cell viability measured after 48 hrs by Neubauer chamber based microscopic analysis (reference value: 50.563%); format: toxicity; conditions: HMBA-stimulated FLC clone 745 cells, read-out: Activity
FLC clone 745 [3] = test: Induction of cell cycle arrest in mouse FLC clone 745 cells assessed as accumulation cells at G2/M phase at 10^-6 M after 48 hrs by PI staining based flow cytometric analysis (reference value: 28.15%); format: functional; conditions: dose 1 10^-6M, at 1 µM; outline: as §1
FLC clone 745 [4] = test: Induction of cell cycle arrest in mouse FLC clone 745 cells assessed as accumulation cells at S phase at 10^-6 M after 72 hrs by PI staining based flow cytometric analysis (reference value: 24.02%); format: functional; conditions: dose 1 10^-6M, at 1 µM; outline: as §1
FLC clone 745 [5] = test: Induction of cell cycle arrest in mouse FLC clone 745 cells assessed as accumulation cells at G1/G0 phase at 10^-6 M after 48 hrs by PI staining based flow cytometric analysis (reference value: 25.43%); format: functional; conditions: dose 1 10^-6M, at 1 µM; outline: as §1
FLC clone 745 [6] = test: Induction of cell cycle arrest in HMBA-stimulated mouse FLC clone 745 cells assessed as accumulation cells at subG1 phase at 10^-6 M after 48 hrs by PI staining based flow cytometric analysis (reference value: 43.83%); format: functional; conditions: dose 1 10^-6M, at 1 µM; outline: as §1
FLC clone 745 [7] = test: Induction of cell cycle arrest in HMBA-stimulated mouse FLC clone 745 cells assessed as accumulation cells at S phase at 10^-6 M after 48 hrs by PI staining based flow cytometric analysis (reference value: 31.43%); format: functional; conditions: dose 1 10^-6M, at 1 µM; outline: as §1
FLC clone 745 [8] = test: Induction of cell cycle arrest in HMBA-stimulated mouse FLC clone 745 cells assessed as accumulation cells at G1/G0 phase at 10^-6 M after 72 hrs by PI staining based flow cytometric analysis (reference value: 7.19%); format: functional; conditions: dose 1 10^-6M, at 1 µM; outline: as §1
[9] = Inhibition of G9a/GLP in HMBA-stiumulated mouse FLC clone 745 cells assessed as increase in erythroid differentiation at IC50 concentration measured after 72 hrs by benzidine-H2O2 based assay (reference value: 69.6%); conditions: condition erythroleukemia
FLC clone 745 [10] = test: Induction of cell cycle arrest in mouse FLC clone 745 cells assessed as accumulation cells at subG1 phase at 10^-6 M after 48 hrs by PI staining based flow cytometric analysis (reference value: 9.79%); format: functional; conditions: dose 1 10^-6M, at 1 µM; outline: as §1
FLC clone 745 [11] = test: Induction of cell cycle arrest in mouse FLC clone 745 cells assessed as accumulation cells at G1/G0 phase at 10^-6 M after 72 hrs by PI staining based flow cytometric analysis (reference value: 26.4%); format: functional; conditions: dose 1 10^-6M, at 1 µM; outline: as §1
FLC clone 745 [12] = test: Induction of cell cycle arrest in HMBA-stimulated mouse FLC clone 745 cells assessed as accumulation cells at S phase at 10^-6 M after 24 hrs by PI staining based flow cytometric analysis (reference value: 21.59%); format: functional; conditions: dose 1 10^-6M, at 1 µM; outline: as §1
FLC clone 745 [13] = test: Inhibition of G9a/GLP in HMBA-stiumulated mouse FLC clone 745 cells assessed as increase in HBB mRNA expression at 10^-6 M after 48 hrs by qPCR analsysis; format: cell-based; conditions: dose 1.0 10^-6M
Outline: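 MEL cells treated for 48 h with HMBA 5 × 10−3 M plus compound at 10−6 M. Total RNA reverse-transcribed, and β-globin transcripts measured by qPCR. Data normalized to β-actin using the 2−ΔΔCt method; Student's t-test.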

FLC clone 745 [14] = test: Induction of cell cycle arrest in mouse FLC clone 745 cells assessed as accumulation cells at G2/M phase at 10^-6 M after 72 hrs by PI staining based flow cytometric analysis (reference value: 24.82%); format: functional; conditions: dose 1 10^-6M, at 1 µM; outline: as §1
K562 [15] = test: Induction of apoptosis in human K562 cells assessed as effect on caspase-8 mRNA expression level at 1 to 10 uM cells after 48 hrs by qPCR analysis; format: toxicity, cell-based; conditions: k562, 48 h, dose 1-10 µM
Outline: (§2)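 K562 cells at 10^5 cells/ml grown without compound (control) or with 10−6 M or 10−5 M compound for 48 h. Total RNA isolated, then checked by gel electrophoresis and spectrophotometry. Transcripts quantified by qPCR.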

FLC clone 745 [16] = test: Induction of cell cycle arrest in mouse FLC clone 745 cells assessed as accumulation cells at subG1 phase at 10^-6 M after 24 hrs by PI staining based flow cytometric analysis (reference value: 24.11%); format: functional; conditions: dose 1 10^-6M, at 1 µM; outline: as §1
K562 [17] = test: Induction of apoptosis in human K562 cells assessed as effect on caspase-9 mRNA expression level at 1 to 10 uM cells after 48 hrs by qPCR analysis; format: toxicity, cell-based; conditions: k562, 48 h, dose 1-10 µM; outline: as §2

In the case of `COc1cc2c(cc1OCCCN1CCCC1)N=C(N)C21CCC1`, the Activity (FLC clone 745 [1]) is reported as 19.84%, the viability at 48 h [2] is reported as 42.8% and the Activity (FLC clone 745 [3]) is reported as 22.21%. It also gave an Activity (FLC clone 745 [4]) of 23.1%, an Activity (FLC clone 745 [5]) of 21% and an Activity (FLC clone 745 [6]) of 50.9%. The Activity (FLC clone 745 [7]) was 28.62%, the Activity (FLC clone 745 [8]) was 8.17% and the “inhibition (INH)” value [9] was 76.6%. It also gave an Activity (FLC clone 745 [10]) of 18.28%, an Activity (FLC clone 745 [11]) of 14.22% and an Activity (FLC clone 745 [12]) of 1.26%. The inhibition (FLC clone 745 [13]) was “Active”, the Activity (FLC clone 745 [14]) was 11.32% and the Activity (K562 [15]) was “Non-Toxic”. The Activity (FLC clone 745 [16]) was 37.13% and the Activity (K562 [17]) was “Non-Toxic”.
